Marks after values point to notes of the source that are not given here.
Tests used:
M4 KO mice = assay: MK-801-induced hyperlocomotion in M4 KO mice; format: in vivo, mouse
Method in brief: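 Wild-type and M4 KO mice were habituated 90 min in a photobeam open field. They then received vehicle (10% Tween 80 IP), followed 30 min later by saline or MK-801 IP, and activity was recorded for 120 min. Distance traveled was binned per 5 min. Totals covered t = 120 to 240 min and were analyzed by ANOVA with Bonferroni post hoc tests.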

rat M4 receptor = molecular target: T1, rat M4 receptor (Rattus norvegicus, UniProt P08485); assay: Progressive fold-shift of ACh concentration-response curve; format: cell-based; settings: operational model of allosterism
T1 sequence (P08485 1-478): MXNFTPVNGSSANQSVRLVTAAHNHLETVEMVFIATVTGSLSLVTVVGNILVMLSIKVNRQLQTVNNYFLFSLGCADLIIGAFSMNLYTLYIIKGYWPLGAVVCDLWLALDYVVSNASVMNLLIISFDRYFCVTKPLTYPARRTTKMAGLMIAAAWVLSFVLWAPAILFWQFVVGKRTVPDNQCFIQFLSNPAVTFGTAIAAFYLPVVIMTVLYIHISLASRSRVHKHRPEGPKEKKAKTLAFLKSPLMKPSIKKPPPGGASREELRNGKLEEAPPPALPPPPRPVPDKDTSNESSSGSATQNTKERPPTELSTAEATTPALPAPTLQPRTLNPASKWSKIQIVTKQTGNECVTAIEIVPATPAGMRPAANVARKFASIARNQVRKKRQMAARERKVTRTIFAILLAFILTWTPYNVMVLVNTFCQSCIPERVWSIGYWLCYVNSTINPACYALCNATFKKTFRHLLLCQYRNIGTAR

rats = assay: Amphetamine-induced hyperlocomotion in rats; format: in vivo; settings: rat, amphetamine 0.75 mg/kg SC
[1] = Amphetamine-induced hyperlocomotion in rats; format: in vivo; settings: Sprague-Dawley, rat, brain, po
wild-type mice [2] = assay: Cue-dependent fear conditioning; format: in vivo, mouse; settings: 3–30 mg/kg prior to the conditioning session
wild-type mice [3] = assay: Touchscreen pairwise visual discrimination task, wild-type mice; format: in vivo, mouse
Method in brief: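 Mice aged 8–11 weeks were held at ~85% free-feeding weight, with water freely available. They were trained on touchscreen nosepoke discrimination (60 trials or 60 min) to ≥85% accuracy on 3 consecutive days. Next day: vehicle (10% Tween 80 IP) or test compound (3–30 mg/kg IP) 60 min pre-test, then saline or MK-801 (0.1–0.3 mg/kg IP) 30 min later. Mice were retested drug-free 24 h later. Analysis: ANOVA with Bonferroni tests.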

human M1 receptor = assay: Calcium mobilization, selectivity; format: cell-based
Method in brief: (§1)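 Cells were seeded at 15000/well in DMEM with 10% dialyzed FBS, 20 mM HEPES and 1 mM pyruvate, then cultured overnight at 37 °C/5% CO2. M2 and M4 lines were cotransfected with Gqi5. Cells were loaded with 1 μM Fluo-4AM (HBSS, 20 mM HEPES, 2.5 mM probenecid, pH 7.4) for 50 min at 37 °C. ACh was added 140 s after test compound. Calcium signal was expressed as % of the 10 μM ACh maximum.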

wild-type mice [4] = assay: MK-801-induced locomotor and nonlocomotor open field behaviors; format: in vivo, mouse
Method in brief: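 After 90 min open-field habituation, mice received vehicle (10% Tween 80 IP) or test compound (3–30 mg/kg IP). Saline or MK-801 (0.3 mg/kg IP) followed 30 min later. Over the next 120 min, ambulatory episodes, vertical counts, stereotypic counts and resting time were scored. Groups were 7–13 mice; ANOVA with Bonferroni tests.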

wild-type mice [5] = assay: Nociceptive response to increasing footshock current intensities; format: in vivo, mouse; settings: 10 mg/kg IP
Method in brief: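 Mice received vehicle (10% Tween 80 in sterile water, IP) or test compound (10 mg/kg IP) and were placed in conditioning chambers 30 min later. Behavioural responses were scored over rising footshock currents, 0–0.5 mA in 0.05 mA steps. Groups had 6–10 animals. Data: mean ± SEM, one-way ANOVA with Bonferroni test.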

human M5 receptor = assay: Calcium mobilization, selectivity; format: cell-based
Method in brief: as §1

human M2 receptor = assay: Calcium mobilization, selectivity; format: cell-based
Method in brief: as §1

[6] = Biotransformation in cryopreserved rat hepatocytes; format: in vitro ADME; settings: male, Sprague–Dawley rat (data not shown)
wild-type mice [7] = assay: Contextual fear conditioning, one-shock paradigm; format: in vivo, mouse; settings: 3–30 mg/kg, measured 24 h later
Method in brief: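 One-shock contextual conditioning used a 3 min session: 2 min habituation, one 0.4 mA shock, then 59 s before removal. Dosing was vehicle (10% Tween 80 in sterile water) or test compound at 3, 10 or 30 mg/kg IP. Mice were returned to the same chamber 24 h later, and percent time freezing was scored over 3 min.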

rat M5 receptor = assay: Calcium mobilization, selectivity; format: cell-based
Method in brief: as §1

rat M3 receptor = assay: Calcium mobilization, selectivity; format: cell-based
Method in brief: as §1

human M3 receptor = assay: Calcium mobilization, selectivity; format: cell-based
Method in brief: as §1

[8] = VU0467154 3.0 mg/kg IP + MK-801 0.30 mg/kg IP
[9] = VU0467154 3.0 mg/kg IP + vehicle
[10] = VU0467154 5.6 mg/kg IP + MK-801 0.30 mg/kg IP
[11] = VU0467154 5.6 mg/kg IP + vehicle
[12] = VU0467154 10.0 mg/kg IP + MK-801 0.30 mg/kg IP
[13] = VU0467154 10.0 mg/kg IP + vehicle
[14] = VU0467154 30.0 mg/kg IP + vehicle

## Cc1nnc2sc(C(=O)NCc3ccc(S(=O)(=O)C(F)(F)F)cc3)c(N)c2c1C [VU0467154, 5-amino-3,4-dimethyl-N-(4-((trifluoromethyl)sulfonyl)benzyl)thieno[2,3-c]pyridazine-6-carboxamide]
M4 KO mice
  effect on MK-801-induced hyperlocomotion: had no effect on the time course of MK-801-induced hyperlocomotion
Rat M4 receptor
  efficacy cooperativity factor (log β): 0.91
  efficacy cooperativity factor β: 8.17
rats; PO 1 mg/kg
  mean reversal of AHL: 21%
rats; PO 3 mg/kg
  mean reversal of AHL: 33%
rats; PO 10 mg/kg
  mean reversal of AHL: 46%
rats; PO 30 mg/kg
  mean reversal of AHL: 53%
rats; PO 56.6 mg/kg
  mean reversal of AHL: 42%
[1]; 3 mg/kg, mean Cbrain, PO 3 mg/kg, at 1.5 h postadministration
  concentration at 1.5 h: 750 nM
[1]; 3 mg/kg, mean Cbrain,u, PO 3 mg/kg, 1.5 h, in vitro rat fubrain 0.067
  concentration at 1.5 h: 50 nM
[1]; 10 mg/kg, mean Cbrain, PO 10 mg/kg, at 1.5 h postadministration
  concentration at 1.5 h: 1100 nM
[1]; 10 mg/kg, mean Cbrain,u, PO 10 mg/kg, 1.5 h, in vitro rat fubrain 0.067
  concentration at 1.5 h: 74 nM
[1]; 30 mg/kg, mean Cbrain,u, PO 30 mg/kg, 1.5 h, in vitro rat fubrain 0.067
  concentration at 1.5 h: 94 nM
[1]; 56.6 mg/kg, mean Cbrain,u, PO 56.6 mg/kg, 1.5 h, in vitro rat fubrain 0.067
  concentration at 1.5 h: 94 nM
wild-type mice [2]
  acquisition of cue-dependent fear conditioning: enhanced acquisition of cue-dependent fear conditioning
wild-type mice [3]; 3 mg/kg VU0467154 in combination with 0.3 mg/kg MK-801
  animals that did not complete all 60 trials in the 60 min session: 14%
wild-type mice [3]; 10 mg/kg VU0467154 alone
  animals that did not complete all 60 trials in the 60 min session: 25%
wild-type mice [3]; 30 mg/kg VU0467154 alone
  animals that did not complete all 60 trials in the 60 min session: 33%
wild-type mice [3]; [8]
  correct reward collection latency: 3.34 ± 2.06 s
  correct touch latency: 18.14 ± 14.17 s
  time to complete 60 trials: 1239 ± 397.7 ^d s
wild-type mice [3]; [9]
  correct reward collection latency: 1.13 ± 0.07 s
  correct touch latency: 2.01 ± 0.16 s
  time to complete 60 trials: 1061 ± 130.2 s
wild-type mice [3]; [10]
  correct reward collection latency: 1.23 ± 0.08 s
  correct touch latency: 4.10 ± 0.63 s
  time to complete 60 trials: 856 ± 58.4 s
wild-type mice [3]; [11]
  correct reward collection latency: 2.09 ± 0.50 s
  correct touch latency: 2.24 ± 0.36 s
  time to complete 60 trials: 1256 ± 211.5 s
wild-type mice [3]; [12]
  correct reward collection latency: 1.33 ± 0.08 s
  correct touch latency: 6.39 ± 1.11 s
  time to complete 60 trials: 1017 ± 89.1 s
wild-type mice [3]; [13]
  correct reward collection latency: 9.24 ± 6.71 s
  correct touch latency: 18.58 ± 8.50 s
  time to complete 60 trials: 2171 ± 424.8 ^b s
wild-type mice [3]; [14]
  correct reward collection latency: 2.82 ± 0.71 s
  correct touch latency: 20.89 ± 4.17 s
  time to complete 60 trials: 2557 ± 397.1 ^c s
Human M1 receptor
  potentiation of ACh response (calcium response): lack of a calcium response
wild-type mice [4]
  reversal of MK-801-induced increases in ambulatory episodes and vertical counts: potently reversed
  reversal of MK-801-mediated increase in stereotypic counts and decreases in resting time: appeared to be less potent
wild-type mice [5]
  footshock threshold to elicit jumping: increased the threshold to elicit jumping
  twitching, flinching, and vocalizing responses to increasing foot shock intensities: did not alter
Human M5 receptor
  potentiation of ACh response (calcium response): lack of a calcium response
Human M2 receptor
  potentiation of ACh response (calcium response): lack of a calcium response
[6]
  turnover in hepatocytes: low turnover
wild-type mice [7]
  acquisition of contextual fear conditioning behaviors: dose-dependent enhancement
Rat M5 receptor
  potentiation of ACh response (calcium response): lack of a calcium response
Rat M3 receptor
  potentiation of ACh response (calcium response): lack of a calcium response
Human M3 receptor
  potentiation of ACh response (calcium response): lack of a calcium response

Reference: paper PMC4324418 (ACS Chemical Neuroscience, 2014)
